Reference: ChEMBL document CHEMBL4837210 (Eur J Med Chem, 2021)
Values after ≈ are worked out from the molar mass of the structure shown.

How the values were obtained:
[1] = tested on: Bacillus pumilus; experiment: Antibacterial activity against penicillin-susceptible Bacillus pumilus CMCC 63202 assessed as bacterial growth inhibition by broth dilution method; type: functional; conditions: time 24 hrs
Method in brief: (§1)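 Broth microdilution in Mueller Hinton broth. A 0.5 McFarland suspension was diluted tenfold, giving an inoculum of 1.5 × 10⁷ cfu/mL. This was added to 2-fold serial compound dilutions from […]. Plates were incubated aerobically at 37 °C for 24 h. MIC was the lowest concentration with no visible turbidity.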

[2] = tested on: Escherichia coli; experiment: Antibacterial activity against penicillin-susceptible Escherichia coli ATCC 25922 assessed as inhibition of bacterial growth measured by broth microdilution method; type: functional; conditions: time 24 hrs; method in brief: as §1
[3] = tested on: Staphylococcus aureus; experiment: Antibacterial activity against penicillin-resistant Staphylococcus aureus assessed as inhibition of bacterial growth measured by broth microdilution method; type: functional; conditions: time 24 hrs
Method in brief: (§2)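 Broth microdilution MIC. A 0.5 McFarland suspension was diluted 10-fold and added at 1.5 × 10⁷ cfu/mL to 2-fold dilutions (0.125–64) in Mueller Hinton broth. Incubated aerobically 24 h at 37 °C. MIC was the lowest concentration with no visible turbidity.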

[4] = tested on: Bacillus subtilis; experiment: Antibacterial activity against penicillin-susceptible Bacillus subtilis ATCC 9372 assessed as bacterial growth inhibition incubated for 24 hrs by CLSI protocol based broth microdilution method; type: functional
[5] = tested on: Enterococcus faecium; experiment: Antibacterial activity against vancomycin-susceptible Enterococcus faecium ATCC19434 assessed as bacterial growth inhibition incubated for 24 hrs by CLSI protocol based broth microdilution method; conditions: ATCC19434, 24 h
[6] = tested on: Staphylococcus epidermidis; experiment: Antibacterial activity against penicillin-resistant Staphylococcus epidermidis assessed as inhibition of bacterial growth measured by broth microdilution method; type: functional; conditions: time 24 hrs
[7] = tested on: Enterococcus faecalis; experiment: Antibacterial activity against vancomycin-susceptible Enterococcus faecalis ATCC 29212 assessed as bacterial growth inhibition incubated for 24 hrs by CLSI protocol based broth microdilution method; type: functional
[8] = tested on: Enterococcus faecalis; experiment: Antibacterial activity against vancomycin-resistant Enterococcus faecalis ATCC 51299 assessed as bacterial growth inhibition incubated for 24 hrs by CLSI protocol based broth microdilution method; type: functional
[9] = tested on: Streptococcus pyogenes; experiment: Antibacterial activity against erythromycin-susceptible Streptococcus pyogenes clinical isolate 1 assessed as bacterial growth inhibition incubated for 24 hrs by CLSI protocol based broth microdilution method; type: functional
[10] = tested on: Staphylococcus aureus; experiment: Antibacterial activity against Staphylococcus aureus assessed as inhibition of bacterial growth measured by broth microdilution method; type: functional; conditions: time 24 hrs; method in brief: as §1
[11] = tested on: Staphylococcus aureus; experiment: Antibacterial activity against erythromycin-susceptible Staphylococcus aureus ATCC 25923 assessed as bacterial growth inhibition incubated for 24 hrs by CLSI protocol based broth microdilution method; type: functional
[12] = tested on: Pseudomonas aeruginosa; experiment: Antibacterial activity against penicillin-susceptible Pseudomonas aeruginosa ATCC27853 assessed as bacterial growth inhibition incubated for 24 hrs by CLSI protocol based broth microdilution method; type: functional
[13] = tested on: Staphylococcus aureus; experiment: Antibacterial activity against methicillin-resistant Staphylococcus aureus ATCC 43300 assessed as inhibition of bacterial growth by broth microdilution method; type: functional; conditions: time 24 hrs; method in brief: as §2
[14] = tested on: Streptococcus pyogenes; experiment: Antibacterial activity against erythromycin-resistant Streptococcus pyogenes 2 assessed as bacterial growth inhibition incubated for 24 hrs by CLSI protocol based broth microdilution method; type: functional
[15] = tested on: Enterococcus faecium; experiment: Antibacterial activity against vancomycin-resistant Enterococcus faecium ATCC 51559 assessed as bacterial growth inhibition incubated for 24 hrs by CLSI protocol based broth microdilution method; conditions: ATCC 51559, 24 h
[16] = tested on: Bacillus subtilis; experiment: Bactericidal activity against penicillin-susceptible Bacillus subtilis ATCC 9372 measured after 24 hrs by CLSI protocol based method; type: functional
Method in brief: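 MBC followed on from the 24 h broth microdilution MIC plates. Aliquots from clear wells were spread on tryptic soy agar and incubated aerobically at 37 °C for 24 h. MBC was the minimum concentration giving no colonies.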

[17] = tested on: Staphylococcus aureus; experiment: Bactericidal activity against penicillin-resistant Staphylococcus aureus measured after 24 hrs by CLSI protocol based method; type: functional
Method in brief: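 MBC after broth microdilution. After 24 h, aliquots from clear wells were plated on tryptic soy agar and incubated aerobically 24 h at 37 °C. MBC was the lowest concentration giving no colonies.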

## C[n+]1c2ccccc2c(-c2ccc(-c3ccccc3)cc2)c2ccccc21.[I-]
[1]
  MIC: 1 µg/mL
[2]
  MIC: 64 µg/mL
[3]
  MIC: 8 µg/mL
[4]
  MIC: 1 µg/mL
[5]
  MIC: 4 µg/mL
[6]
  MIC: 2 µg/mL
[7]
  MIC: 4 µg/mL
[8]
  MIC: 4 µg/mL
[9]
  MIC: 0.5 µg/mL
[10]
  MIC: 0.25 µg/mL
[11]
  MIC: 0.125 µg/mL
[12]
  MIC: > 64 µg/mL
[13]
  MIC: 16 µg/mL
[14]
  MIC: 1 µg/mL
[15]
  MIC: 2 µg/mL

## C[n+]1c2ccccc2cc2ccccc21.[I-]
[1]
  MIC: > 64 µg/mL
[2]
  MIC: > 64 µg/mL
[4]
  MIC: > 64 µg/mL
[5]
  MIC: > 64 µg/mL
[6]
  MIC: > 64 µg/mL
[7]
  MIC: > 64 µg/mL
[8]
  MIC: > 64 µg/mL
[9]
  MIC: > 64 µg/mL
[10]
  MIC: > 64 µg/mL
[11]
  MIC: > 64 µg/mL
[12]
  MIC: > 64 µg/mL
[13]
  MIC: > 64 µg/mL
[14]
  MIC: > 64 µg/mL
[15]
  MIC: > 64 µg/mL

## C[n+]1c2ccccc2c(/C=C/c2ccc(Cl)cc2Cl)c2ccccc21.[I-]
[1]
  MIC: 2 µg/mL
[2]
  MIC: 32 µg/mL
[3]
  MIC: 2 µg/mL
[4]
  MIC: 0.5 µg/mL
[5]
  MIC: 4 µg/mL
[6]
  MIC: 2 µg/mL
[7]
  MIC: 2 µg/mL
[8]
  MIC: 8 µg/mL
[9]
  MIC: 0.25 µg/mL
[10]
  MIC: 1 µg/mL
[11]
  MIC: 0.5 µg/mL
[12]
  MIC: > 64 µg/mL
[13]
  MIC: 1 µg/mL
[14]
  MIC: 0.5 µg/mL
[15]
  MIC: 4 µg/mL

## C[n+]1c2ccccc2c(C#Cc2ccc(-c3ccccc3)cc2)c2ccccc21.[I-]
[1]
  MIC: 8 µg/mL
[2]
  MIC: > 64 µg/mL
[3]
  MIC: 16 µg/mL
[4]
  MIC: 8 µg/mL
[6]
  MIC: 8 µg/mL
[8]
  MIC: > 64 µg/mL
[9]
  MIC: 16 µg/mL
[10]
  MIC: 16 µg/mL
[11]
  MIC: 8 µg/mL
[12]
  MIC: > 64 µg/mL
[13]
  MIC: 16 µg/mL
[14]
  MIC: 16 µg/mL
[15]
  MIC: > 64 µg/mL

## CCCCc1ccc(-c2c3ccccc3[n+](C)c3ccccc23)cc1.[I-]
[1]
  MIC: 1 µg/mL
[2]
  MIC: 64 µg/mL
[3]
  MIC: 8 µg/mL
[4]
  MIC: 0.5 µg/mL
[5]
  MIC: 4 µg/mL
[6]
  MIC: 2 µg/mL
[7]
  MIC: 4 µg/mL
[8]
  MIC: 4 µg/mL
[9]
  MIC: 1 µg/mL
[10]
  MIC: < 0.125 µg/mL
[11]
  MIC: 0.03 µg/mL
[12]
  MIC: > 64 µg/mL
[13]
  MIC: 2 µg/mL
[14]
  MIC: 2 µg/mL
[15]
  MIC: 2 µg/mL

## CCc1ccc(C#Cc2c3ccccc3[n+](C)c3ccccc23)cc1.[I-]
[1]
  MIC: 2 µg/mL
[2]
  MIC: > 64 µg/mL
[3]
  MIC: 4 µg/mL
[4]
  MIC: 2 µg/mL
[5]
  MIC: 4 µg/mL
[6]
  MIC: 8 µg/mL
[7]
  MIC: 2 µg/mL
[8]
  MIC: 8 µg/mL
[9]
  MIC: 4 µg/mL
[10]
  MIC: 2 µg/mL
[11]
  MIC: 2 µg/mL
[12]
  MIC: > 64 µg/mL
[13]
  MIC: 2 µg/mL
[14]
  MIC: 4 µg/mL
[15]
  MIC: 4 µg/mL

## CN[C@H](CC(C)C)C(=O)N[C@H]1C(=O)N[C@@H](CC(N)=O)C(=O)N[C@H]2C(=O)N[C@H]3C(=O)N[C@H](C(=O)N[C@H](C(=O)O)c4cc(O)cc(O)c4-c4cc3ccc4O)[C@H](O)c3ccc(c(Cl)c3)Oc3cc2cc(c3O[C@@H]2O[C@H](CO)[C@@H](O)[C@H](O)[C@H]2O[C@H]2C[C@](C)(N)[C@H](O)[C@H](C)O2)Oc2ccc(cc2Cl)[C@H]1O [VANCOMYCIN]
[1]
  MIC: 2 µg/mL (≈ 1.38 µM)
[2]
  MIC: > 64 µg/mL
[4]
  MIC: 0.5 µg/mL (≈ 0.345 µM)
[5]
  MIC: 2 µg/mL (≈ 1.38 µM)
[9]
  MIC: 0.25 µg/mL (≈ 0.173 µM)
[12]
  MIC: > 64 µg/mL
[14]
  MIC: 1 µg/mL (≈ 0.69 µM)

## Cc1cccc(C#Cc2c3ccccc3[n+](C)c3ccccc23)c1.[I-]
[1]
  MIC: 2 µg/mL
[2]
  MIC: > 64 µg/mL
[3]
  MIC: 2 µg/mL
[4]
  MIC: 2 µg/mL
[5]
  MIC: 8 µg/mL
[6]
  MIC: 4 µg/mL
[7]
  MIC: 4 µg/mL
[8]
  MIC: 8 µg/mL
[9]
  MIC: 4 µg/mL
[10]
  MIC: 2 µg/mL
[11]
  MIC: 2 µg/mL
[12]
  MIC: > 64 µg/mL
[13]
  MIC: 2 µg/mL
[14]
  MIC: 4 µg/mL
[15]
  MIC: 4 µg/mL

## CC(=O)NC[C@H]1CN(c2ccc(N3CCOCC3)c(F)c2)C(=O)O1 [LINEZOLID]
[16]
  MBC: 64 µg/mL (≈ 190 µM)
[1]
  MIC: 2 µg/mL (≈ 5.93 µM)
[2]
  MIC: > 64 µg/mL
[17]
  MBC: 16 µg/mL (≈ 47.4 µM)
[4]
  MIC: 0.5 µg/mL (≈ 1.48 µM)
[6]
  MIC: 4 µg/mL (≈ 11.9 µM)
[9]
  MIC: 1 µg/mL (≈ 2.96 µM)
[12]
  MIC: > 64 µg/mL
[14]
  MIC: 1 µg/mL (≈ 2.96 µM)

## COc1ccc2cc3[n+](cc2c1OC)CCc1cc2c(cc1-3)OCO2.[Cl-] [BERBERINE CHLORIDE]
[1]
  MIC: > 64 µg/mL
[2]
  MIC: > 64 µg/mL
[4]
  MIC: > 64 µg/mL
[5]
  MIC: > 64 µg/mL
[6]
  MIC: > 64 µg/mL
[7]
  MIC: > 64 µg/mL
[8]
  MIC: > 64 µg/mL
[9]
  MIC: > 64 µg/mL
[10]
  MIC: > 64 µg/mL
[11]
  MIC: 64 µg/mL
[12]
  MIC: > 64 µg/mL
[13]
  MIC: > 64 µg/mL
[14]
  MIC: 64 µg/mL
[15]
  MIC: > 64 µg/mL

## CCCCc1ccc(/C=C/c2c3ccccc3[n+](C)c3ccccc23)cc1.[I-]
[1]
  MIC: 0.5 µg/mL
[2]
  MIC: > 64 µg/mL
[3]
  MIC: 8 µg/mL
[4]
  MIC: 1 µg/mL
[6]
  MIC: 2 µg/mL
[9]
  MIC: 0.5 µg/mL
[10]
  MIC: 2 µg/mL
[11]
  MIC: 1 µg/mL
[12]
  MIC: > 64 µg/mL
[13]
  MIC: 8 µg/mL
[14]
  MIC: 0.5 µg/mL

## C[n+]1c2ccccc2c(/C=C/c2ccccc2)c2ccccc21.[I-]
[1]
  MIC: 2 µg/mL
[2]
  MIC: > 64 µg/mL
[3]
  MIC: 8 µg/mL
[4]
  MIC: 1 µg/mL
[6]
  MIC: 8 µg/mL
[9]
  MIC: 0.25 µg/mL
[10]
  MIC: 2 µg/mL
[11]
  MIC: 0.5 µg/mL
[12]
  MIC: > 64 µg/mL
[13]
  MIC: 4 µg/mL
[14]
  MIC: 0.5 µg/mL

## C[n+]1c2ccccc2c(C#Cc2ccccc2)c2ccccc21.[I-]
[1]
  MIC: 8 µg/mL
[2]
  MIC: > 64 µg/mL
[3]
  MIC: 4 µg/mL
[4]
  MIC: 2 µg/mL
[6]
  MIC: 4 µg/mL
[9]
  MIC: 4 µg/mL
[10]
  MIC: 2 µg/mL
[11]
  MIC: 2 µg/mL
[12]
  MIC: > 64 µg/mL
[13]
  MIC: 2 µg/mL
[14]
  MIC: 8 µg/mL

## C[n+]1c2ccccc2c(/C=C/c2ccc(Br)cc2)c2ccccc21.[I-]
[1]
  MIC: 1 µg/mL
[2]
  MIC: 64 µg/mL
[3]
  MIC: 4 µg/mL
[4]
  MIC: 1 µg/mL
[6]
  MIC: 2 µg/mL
[9]
  MIC: 0.25 µg/mL
[10]
  MIC: 1 µg/mL
[11]
  MIC: 0.5 µg/mL
[12]
  MIC: > 64 µg/mL
[13]
  MIC: 2 µg/mL
[14]
  MIC: 0.5 µg/mL

## CCOc1ccc(C#Cc2c3ccccc3[n+](C)c3ccccc23)cc1.[I-]
[1]
  MIC: 4 µg/mL
[2]
  MIC: > 64 µg/mL
[3]
  MIC: 8 µg/mL
[4]
  MIC: 4 µg/mL
[6]
  MIC: 8 µg/mL
[9]
  MIC: 16 µg/mL
[10]
  MIC: 4 µg/mL
[11]
  MIC: 4 µg/mL
[12]
  MIC: > 64 µg/mL
[13]
  MIC: 4 µg/mL
[14]
  MIC: 8 µg/mL
